One series is filed under the species Homo sapiens. In words: Selectivity for human recombinant adrenergic beta2 receptor over human recombinant adrenergic beta-1 receptor. The essentials: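 Cell-based functional agonist assay using recombinant human β2 receptor expressed in CHO cells, compared against human β1 receptor.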
The nature of series [1]: Distribution coefficient, log D of the compound. The series is classed as physicochemical. The note with it: octanol/water.
Series [2] can be described thus: Metabolic stability in human liver microsomes. The series is classed as ADME, Microsome. The note with it: read-out: Stability. (In general: Liver microsomes are vesicles of endoplasmic reticulum, rich in cytochrome P450 enzymes.)
Series [3] in a line: Volume of distribution in iv dosed rat. It is filed as ADME, organism-based. The conditions noted are these: in vivo. The method in brief:
(§1)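 Rats were given the compound intravenously, and volume of distribution, clearance and half life were determined from that dosing.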

Series [4] can be described thus: Clearance in iv dosed rat. It is filed as ADME, organism-based. The note with it: in vivo. The essentials: as §1
A short description of series [5]: Oral bioavailability in rat. The series is classed as ADME, organism-based. The note with it: in vivo. The method in brief:
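Rats received the compound orally and intravenously in a crossover study.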

Series [6] is described as follows: Half life in iv dosed rat. The series is classed as ADME, organism-based. The conditions noted are these: in vivo. The method in brief: as §1

Where only a bound is given, the exact number is not on record here.

As a reminder, the logD is the decadic logarithm of the distribution of all forms, ionised or not, between an organic phase and buffer at a given pH. Turning to `C[C@H](Cc1cccc(CC(=O)NCC2CCCCCC2)c1)NC[C@H](O)c1ccc(O)c(CO)c1`, in the series filed under Homo sapiens, the Selectivity ratio was 1890. In series [1], the logD is 2.

Consider `C[C@H](Cc1cccc(CC(=O)NCC23CC4CC(CC(C4)C2)C3)c1)NC[C@H](O)c1ccc(O)c(CO)c1`, for which the Selectivity ratio in the series filed under Homo sapiens stood at 547. The half-life in series [2] came to 2 min. In series [1], the logD came out at 2.5.

Regarding `C[C@H](Cc1cccc(CC(=O)NCc2ccc(Cl)c(Cl)c2)c1)NC[C@H](O)c1ccc(O)c(CO)c1`, in the series listed under Homo sapiens, the Selectivity ratio came to 6340. Also, the half-life in series [2] came to 4 min.

Consider `C[C@H](Cc1cccc(CC(=O)NC2CCCCCCC2)c1)NC[C@H](O)c1ccc(O)c(CO)c1`, for which the Selectivity ratio in the series filed under Homo sapiens came to 192. Also, the half-life in series [2] turned out to be 2 min. The compound also yielded a logD in series [1] of 1.9.

In the case of `C[C@H](Cc1cccc(CC(=O)NC2C3CC4CC(C3)CC2C4)c1)NC[C@H](O)c1ccc(O)c(CO)c1` (stereo partly drawn), the Selectivity ratio in the series filed under Homo sapiens was found to be 451. In addition, the half-life in series [2] stood at 2 min. In addition, the pH-dependent lipophilicity (logD) in series [1] stood at 2.1.

Consider `C[C@H](Cc1cccc(CC(=O)NCC2CCCCC2)c1)NC[C@H](O)c1ccc(O)c(CO)c1`, for which the Selectivity ratio in the series listed under Homo sapiens amounted to 6790. Moreover, the half-life in series [2] was 3 min. Also, in series [1], the logD is 1.5.

The Vd is a proportionality between amount in the body and measured concentration, not a real space. Low readings indicate confinement near the circulation, high ones extensive tissue distribution. Usually clearance stands for the rate of elimination divided by the concentration. Read a low clearance as a low capacity for elimination. What is called bioavailability is the share of a dose that reaches the circulation, judged against a reference dose that is usually intravenous. Read a low bioavailability as poor availability. `C[C@H](Cc1cccc(CC(=O)NC23CC4CC(CC(C4)C2)C3)c1)NC[C@H](O)c1ccc(O)c(CO)c1`: the Vd in series [3] was 14 L/kg. For the same compound, the Selectivity ratio in the series listed under Homo sapiens came out at 2210. This compound also returned a clearance in series [4] of 103 mL/min/kg. Further, the bioavailability in series [5] is under 5%. The half-life in series [6] is 96 min; in series [2] it was 2 min. In series [1], this compound returned a logD of 2.1.

For the origin of these results see ChEMBL document CHEMBL1142368, “The discovery of adamantyl-derived, inhaled, long acting beta(2)-adrenoreceptor agonists” (Bioorg Med Chem Lett, 2008).
